From ChEMBL document CHEMBL1145212, “Fluorinated diaryl sulfides as serotonin transporter ligands: synthesis, structure-activity relationship study, and in vivo evaluation of fluorine-18-labeled compounds as PET imaging agents” (J Med Chem, 2005)

How the values were obtained:
Type in all cases: cell-based
[1] = target: Sodium-dependent dopamine transporter (Homo sapiens, UniProt Q01959); experiment: In vitro displacement of [3H]GBR-12935 from human dopamine transporter expressed in HEK293 cells
Summary of the method: (§1)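 Competitive binding using cloned human transporters expressed in HEK-293 cells. NET was labelled with [³H]nisoxetine and DAT with [³H]GBR12935, following a previously published procedure.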

[2] = target: Sodium-dependent noradrenaline transporter (Homo sapiens, UniProt P23975); experiment: In vitro displacement of [3H]nisoxetine from human norepinephrine transporter expressed in HEK293 cells; summary of the method: as §1
[3] = target: Sodium-dependent serotonin transporter (Homo sapiens, UniProt P31645); experiment: In vitro displacement of [3H]paroxetine from human serotonin transporter expressed in HEK293 cells
Sodium-dependent serotonin transporter, sequence (P31645 whole entry): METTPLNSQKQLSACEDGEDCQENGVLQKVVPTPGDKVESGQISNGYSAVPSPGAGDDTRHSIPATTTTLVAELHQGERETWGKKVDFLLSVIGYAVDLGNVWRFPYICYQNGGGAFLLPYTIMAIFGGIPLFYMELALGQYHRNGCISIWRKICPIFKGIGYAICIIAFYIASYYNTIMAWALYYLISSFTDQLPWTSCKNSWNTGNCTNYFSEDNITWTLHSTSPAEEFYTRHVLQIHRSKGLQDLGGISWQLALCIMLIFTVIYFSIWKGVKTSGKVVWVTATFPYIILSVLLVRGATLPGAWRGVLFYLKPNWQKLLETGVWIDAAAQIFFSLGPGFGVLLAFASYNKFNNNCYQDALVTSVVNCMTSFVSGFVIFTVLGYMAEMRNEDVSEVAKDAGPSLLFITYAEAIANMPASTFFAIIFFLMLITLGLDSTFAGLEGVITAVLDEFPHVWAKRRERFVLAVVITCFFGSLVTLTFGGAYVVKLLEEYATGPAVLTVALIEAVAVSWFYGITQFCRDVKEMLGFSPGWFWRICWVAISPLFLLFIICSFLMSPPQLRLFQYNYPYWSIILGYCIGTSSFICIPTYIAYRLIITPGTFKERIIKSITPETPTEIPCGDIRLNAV

Sodium-dependent dopamine transporter, sequence (Q01959 whole entry): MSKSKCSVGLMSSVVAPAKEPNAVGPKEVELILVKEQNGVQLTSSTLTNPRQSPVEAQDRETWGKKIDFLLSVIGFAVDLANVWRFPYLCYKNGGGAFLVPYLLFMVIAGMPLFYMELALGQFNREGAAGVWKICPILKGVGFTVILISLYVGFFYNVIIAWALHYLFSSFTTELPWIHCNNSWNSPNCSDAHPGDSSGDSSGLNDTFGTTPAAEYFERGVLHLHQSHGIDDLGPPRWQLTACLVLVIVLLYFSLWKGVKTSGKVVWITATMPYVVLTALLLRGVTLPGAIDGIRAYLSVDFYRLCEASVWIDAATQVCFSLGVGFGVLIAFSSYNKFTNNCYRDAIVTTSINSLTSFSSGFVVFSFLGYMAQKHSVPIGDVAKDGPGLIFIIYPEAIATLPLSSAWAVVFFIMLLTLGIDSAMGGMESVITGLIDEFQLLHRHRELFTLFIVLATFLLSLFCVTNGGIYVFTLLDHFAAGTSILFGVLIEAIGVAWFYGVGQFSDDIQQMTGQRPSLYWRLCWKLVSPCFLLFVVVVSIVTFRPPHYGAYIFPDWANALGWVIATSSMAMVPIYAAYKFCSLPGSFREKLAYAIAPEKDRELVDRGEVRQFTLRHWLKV
Sodium-dependent noradrenaline transporter, sequence (P23975 whole entry): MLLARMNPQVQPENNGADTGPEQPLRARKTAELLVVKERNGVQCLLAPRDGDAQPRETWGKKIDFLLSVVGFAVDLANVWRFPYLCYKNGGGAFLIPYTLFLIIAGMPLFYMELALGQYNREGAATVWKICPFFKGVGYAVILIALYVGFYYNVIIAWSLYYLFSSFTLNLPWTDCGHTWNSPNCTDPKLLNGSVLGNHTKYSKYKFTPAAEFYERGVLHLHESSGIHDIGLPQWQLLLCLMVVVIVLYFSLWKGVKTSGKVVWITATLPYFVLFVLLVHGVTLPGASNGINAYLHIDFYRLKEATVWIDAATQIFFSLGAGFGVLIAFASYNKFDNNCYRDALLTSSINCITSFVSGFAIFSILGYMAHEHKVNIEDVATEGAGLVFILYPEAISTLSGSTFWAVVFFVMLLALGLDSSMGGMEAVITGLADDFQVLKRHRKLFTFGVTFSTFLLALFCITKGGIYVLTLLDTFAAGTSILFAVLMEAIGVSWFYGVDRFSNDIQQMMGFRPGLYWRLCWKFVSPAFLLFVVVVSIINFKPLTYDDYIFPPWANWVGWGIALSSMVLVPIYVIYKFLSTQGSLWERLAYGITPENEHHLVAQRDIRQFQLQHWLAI

SMILES | Ki [1] [µM] | Ki [2] [µM] | Ki [3] [µM]
Cc1cc(N)c(Sc2ccccc2CN(C)C)cc1F | > 10 | 7.04 | 0.179
Cc1ccc(Sc2ccccc2CNCCCF)c(N)c1 | > 10 | 4.33 | 0.518
